In article PMC5384874 (Medicinal chemistry (Shariqah (United Arab Emirates)), 2017) one finds IC50 data, which are given here for one substance.

What all share (type): cell-based, human
In one data set the test system is A549. Put plainly: Cytotoxicity assay, CCK-8 method, A549. The following applies: read-out: IC50, cytotoxicity against A549; A549, CCK-8, 24 h incubation. The essentials: (§1)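 Cells grown in RPMI with 10% fetal bovine serum, penicillin (100 U/mL) and streptomycin (50 μg/mL), seeded in 96-well plates at […]. Test compound added at increasing concentrations; untreated cells as control. Incubated 24 h at 37 °C, 5% CO2, humidified. CCK-8 added, 2 h at 37 °C, read with europium detection protocol. IC50 versus DMSO-treated wells by logit method, at least three independent tests.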
(Tetrazolium dyes change colour on reduction, which living cells bring about.)

The subject of a further data set is MCF-7. Put plainly: Cytotoxicity assay, CCK-8 method, MCF-7. The following applies: read-out: IC50, cytotoxicity against MCF-7; MCF-7, CCK-8, 24 h incubation. The essentials: as §1
A further data set concerns HeLa. Briefly: Cytotoxicity assay, CCK-8 method, HeLa. As to conditions: read-out: IC50, cytotoxicity against HeLa, CCK-8, 24 h incubation. The essentials:
as §1

In the case of phylactones F/G [5/6], the concentration for half-maximal inhibition (IC50) came out at 7.8 µM with A549, 5.2 µM in the data set with MCF-7 and 9.6 µM in the data set on HeLa.

In general, IC50 refers to the concentration at which inhibition is half-maximal.
